# Activity calls are given as the source filed them.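 Rule for the calls, unless noted: active = Her2 level under about 52% in both replicate screens, with viability over 70% of control (limit read from the data); inconclusive = Her2 under the limit in one screen only, or viability under 70%; inactive = Her2 level above the set limit.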
# Assays:
# [1] = reducers of endogenous Her2 protein level, primary screen, SKBR3 breast tumor cells, AlphaScreen, ATP viability (AID 461); conditions: 18-24 h, measured here: SKBR3 viability, ATP luminescence, at 10 µM;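 for Her2 level: lower value means less Her2 protein in the cells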;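 for viability: percent of carrier control wells set as 100% viability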
# [2] = biological target: Receptor tyrosine-protein kinase erbB-2 (Homo sapiens) (UniProt P04626); experiment: as above; conditions: 18-24 h, at 10 µM, stronger effect = lower value
# Chain of Receptor tyrosine-protein kinase erbB-2 (Homo sapiens) (P04626 whole entry, looked up): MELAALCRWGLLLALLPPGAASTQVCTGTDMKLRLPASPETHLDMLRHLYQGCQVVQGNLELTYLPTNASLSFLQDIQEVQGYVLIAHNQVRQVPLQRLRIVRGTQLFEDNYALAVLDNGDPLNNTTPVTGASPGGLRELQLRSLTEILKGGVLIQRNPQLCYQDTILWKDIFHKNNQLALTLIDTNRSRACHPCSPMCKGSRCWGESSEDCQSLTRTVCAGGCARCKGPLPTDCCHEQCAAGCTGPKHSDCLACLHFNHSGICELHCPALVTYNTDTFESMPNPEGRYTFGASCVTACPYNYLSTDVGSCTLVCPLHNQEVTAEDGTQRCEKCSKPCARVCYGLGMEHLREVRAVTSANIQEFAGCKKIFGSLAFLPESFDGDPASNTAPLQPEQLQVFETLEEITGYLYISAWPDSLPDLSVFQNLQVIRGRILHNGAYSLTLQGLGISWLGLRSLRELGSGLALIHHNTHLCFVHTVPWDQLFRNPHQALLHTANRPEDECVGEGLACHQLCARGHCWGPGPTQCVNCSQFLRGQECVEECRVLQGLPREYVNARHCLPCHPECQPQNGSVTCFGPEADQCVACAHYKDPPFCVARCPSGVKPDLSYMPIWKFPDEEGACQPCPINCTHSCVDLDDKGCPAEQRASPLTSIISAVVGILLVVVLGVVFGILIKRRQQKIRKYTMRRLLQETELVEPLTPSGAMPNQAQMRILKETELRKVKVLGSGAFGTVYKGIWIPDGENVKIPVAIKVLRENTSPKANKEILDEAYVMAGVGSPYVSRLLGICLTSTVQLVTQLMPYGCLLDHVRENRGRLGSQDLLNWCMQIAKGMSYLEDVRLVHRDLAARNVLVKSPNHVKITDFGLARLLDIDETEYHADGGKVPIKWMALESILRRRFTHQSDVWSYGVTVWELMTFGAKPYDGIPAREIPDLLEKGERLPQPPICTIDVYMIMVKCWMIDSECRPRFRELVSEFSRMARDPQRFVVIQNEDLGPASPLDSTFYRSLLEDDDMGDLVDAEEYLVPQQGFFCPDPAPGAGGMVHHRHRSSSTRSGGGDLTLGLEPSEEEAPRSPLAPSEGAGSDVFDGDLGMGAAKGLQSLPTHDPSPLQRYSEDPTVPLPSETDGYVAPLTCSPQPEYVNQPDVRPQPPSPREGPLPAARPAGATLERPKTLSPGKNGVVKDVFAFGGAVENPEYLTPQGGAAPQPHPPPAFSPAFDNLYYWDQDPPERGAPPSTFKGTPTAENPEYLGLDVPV
# [3] = SK-BR-3 cell growth inhibitors, pilot screen, 24 h, human (AID 572;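 active = viability at or below 10% of carrier control in both of two separate runs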;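 note: compound exposure lasted between 18 and 24 h rather than exactly 24 h; 100% = carrier-treated control wells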); conditions: SK-BR-3 viability, CellTiter-Glo luminescence, at 10 µM, stronger effect = lower value
# [4] = HUVEC growth inhibition – cell-based, human, primary screen (AID 575;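 active = viability at or below 30% in both replicate assays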;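 note: 100% = median of untreated cell wells with 0.1% DMSO on each plate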); conditions: HUVEC proliferation, CellTiter-Glo luminescence, 72 h; at 10 µM; stronger effect = lower value
# Method in brief: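 Test system: primary human umbilical vein endothelial cells; medium: endothelial basal medium with 2% FBS plus growth supplements; dosing: 10 µM compound only; times: 72 h treatment at 37 °C; signal: CTG luminescence; read-out: % viability relative to median vehicle-well signal on each plate; control set: vehicle and MePR control wells; plate: 384-well, collagen-coated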
# [5] = growth inhibitors of H69AR lung tumor, primary screen, human, duplicate replicates (AID 580;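 active = viability at or under a set limit in both replicates, limit being median viability minus 3 SD, cut at about 48% in these data, passing the limit was not always enough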;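 note: 100% = mean luminescence of untreated wells and 0% = no signal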); conditions: H69AR lung tumor cells viability, ATP luminescence, 72 h; at 10 µM; stronger effect = lower value
# [6] = reversal of MRP1-mediated doxorubicin resistance, pilot screen, H69AR cells, doxorubicin co-treatment (AID 601;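 active = viability loss from added drug above about 55%, and viability with drug at most 40%, in both replicates, limit read from the data, passing the limit was not always enough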); conditions: CellTiter-Glo, 72 h, at 10 µM; for differential viability (reversal): stronger effect = higher value
# [7] = 384-well plate pilot, post-Golgi transport modulator project, inhibition of yeast transport mutant growth (AID 636; in the data active = inhibition above about 31%); conditions: absorbance 615 nm, about 18 h, stronger effect = higher value
# [8] = growth suppression of yeast trafficking mutant, preliminary HTS, modulators of trafficking downstream of Golgi apparatus project, 1536-format plate, OD 615 nm (AID 637; in the data active = inhibition above about 30%); conditions: yeast transport mutant growth, absorbance 615 nm, 18 h; stronger effect = higher value
# [9] = H69AR cells + 2 uM doxorubicin, measured here: viability with 2 uM doxorubicin, stronger effect = lower value
# [10] = H69AR cells, compound alone cytotoxicity
Compound,viability [1],Her2 level [2],viability [3],viability [4],viability [5],differential viability (reversal) ([6]; H69AR cells + 2 uM doxorubicin),"viability [6, 9]","viability [6, 10]",inhibition [7],inhibition [8]
CCOC(=O)N1CCN(C(=O)C2CC(=O)N(Cc3ccc(OC)cc3)C2)CC1 (stereo not given),96.5%,91% (inactive),96.5% (inactive),112% (inactive),93.3% (inactive),-3.47% (inactive),96.8%,93.3%,-4.34% (inactive),-1.45% (inactive)
CCc1ccccc1NC(=O)CCc1nc(-c2ccc(C)cc2)no1,95%,71.5% (inactive),95% (inactive),83% (inactive),99.3% (inactive),3.1% (inactive),96.2%,99.3%,-4.61% (inactive),-3.67% (inactive)
NC(=O)c1ccccc1NC(=O)CCCN1C(=O)CCC1=O,101%,83.5% (inactive),101% (inactive),92.9% (inactive),95.6% (inactive),10.6% (inactive),85%,95.6%,-6.89% (inactive),-1.9% (inactive)
COc1cc2[nH]c(=O)c(C(=O)NCCCN3CCCCC3)c(O)c2cc1OC,99.5%,99% (inactive),99.5% (inactive),99.5% (inactive),98.7% (inactive),7.58% (inactive),91.1%,98.7%,-6.35% (inactive),1.11% (inactive)
Cc1cc(=O)n(C)c(=O)n1CCCNc1ccccc1,82%,115% (inactive),82% (inactive),83.7% (inactive),99.9% (inactive),11.4% (inactive),88.5%,99.9%,0% (inactive),-5% (inactive)
c1ccc(CC2CCN(C(c3cccs3)c3nnnn3C3CCCC3)CC2)cc1 (stereo not given),102%,128% (inactive),102% (inactive),91.9% (inactive),93.4% (inactive),-0.24% (inactive),93.7%,93.4%,1.92% (inactive),-0.63% (inactive)
O=C(c1ccccc1Br)N1CCN(c2ccccc2)CC1,85%,83.5% (inactive),85% (inactive),93.6% (inactive),102% (inactive),12.9% (inactive),88.9%,102%,-8.22% (inactive),-4.76% (inactive)
CC(C)N(C(=O)CSc1nnc(-c2cc3ccccc3cc2O)n1Cc1ccco1)C(C)C,90.5%,76% (inactive),90.5% (inactive),66.4% (inactive),83.4% (inactive),1.54% (inactive),81.9%,83.4%,-5.81% (inactive),-0.66% (inactive)
O=C(C1CCCN(S(=O)(=O)c2cnc[nH]2)C1)N1CCN(c2ccc(Cl)cc2)CC1 (stereo not given),85.5%,93% (inactive),85.5% (inactive),110% (inactive),111% (inactive),14.8% (inactive),96%,111%,-0.13% (inactive),-4.92% (inactive)
COc1ccc(CCNC(=O)COc2ccc(S(=O)(=O)N3CCOCC3)cc2)cc1,98%,87% (inactive),98% (inactive),102% (inactive),95.1% (inactive),6.25% (inactive),88.9%,95.1%,-6.76% (inactive),0% (inactive)
CCOC(=O)C1CCN(c2c(Nc3ccc4c(c3)OCCO4)c(=O)c2=O)CC1,82.5%,100% (inactive),82.5% (inactive),88% (inactive),88.4% (inactive),-0.805% (inactive),89.2%,88.4%,1.03% (inactive),3.17% (inactive)
COc1ccc(C2CC(=O)C3=C(C2)Nc2ccccc2N(C(=O)C2CC2)C3c2cccnc2)cc1OC (stereo not given),99.5%,96.5% (inactive),99.5% (inactive),89% (inactive),97.9% (inactive),1.81% (inactive),96.1%,97.9%,-0.79% (inactive),-1.67% (inactive)
CCCC1CC(C)(C(=O)Cn2[nH]c(=O)ccc2=O)OC1=O (stereo not given),84%,95.5% (inactive),84% (inactive),105% (inactive),91.8% (inactive),-3.6% (inactive),95.4%,91.8%,-4% (inactive),5.08% (inactive)
CCC(C)(C)NC(=O)C(OC(=O)c1ccco1)c1ccccc1OC (stereo not given),99%,93% (inactive),99% (inactive),91.4% (inactive),106% (inactive),18.8% (inactive),87.2%,106%,-3.65% (inactive),-5% (inactive)

# From PubChem BioAssay
